Results taken from PubChem BioAssay.
The source made the active and inactive calls.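 How the source made its calls, unless noted: active means visually confirmed hit in the image check and inhibition above 20%; inconclusive means visually confirmed hit but inhibition not above 20%; inactive means no visual hit in the image check.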

Legend:
[1] = inhibitors of TNFa-induced NFkB p65 translocation, primary screen, imaging, HUVEC, MLSMR starter and 10KST1 sets (AID 438;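 active means inhibition above 20% together with a positive visual image hit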;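 further: compound added about 3h40 before a 20 min TNFalpha stimulation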;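 on inhibition: signal is the nuclear over cytoplasmic p65 intensity ratio per well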); conditions: HUVEC TNFa-induced p65 nuclear translocation; cell count: measured here: nuclei count (cytotoxicity indicator), at 2.08 µM; inhibition: at 2 µM, stronger effect = higher value, 0% TNFa-plus-vehicle, 100% no-TNFa wells
[2] = inhibitors of E-selectin induction by TNFa, primary screen, imaging, HUVEC, immunofluorescence, MLSMR starter and 10KST1 sets (AID 487); conditions: HUVEC TNFalpha-induced E-selectin immunofluorescence imaging, at 2 µM; inhibition: stronger effect = higher value; nuclei count: measured here: cell number, toxicity;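 on inhibition: signal is fraction of cell area covered by stained E-selectin grains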;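 on nuclei count: 100% = median nuclei count of all wells on the same plate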
[3] = DUSP6 inhibitors restoring Erk phosphorylation by chemical complementation, primary imaging in DUSP6-transfected HeLa (AID 609;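 active means compounds giving at least 50% inhibition in the cell-based MKP-3 phosphatase rescue imaging test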;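 on inhibition: phospho-Erk level distribution per well compared with pooled transfected vehicle control wells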); conditions: HeLa MKP-3 transfected, phospho-Erk imaging KS statistic, at 10 µM, cells stimulated with TPA for 15 min
[4] = molecular target: Dual specificity protein phosphatase 6 (Homo sapiens) (UniProt Q16828); experiment: as above; conditions: HeLa MKP-3 transfected, phospho-Erk imaging KS statistic; at 10 µM; stronger effect = higher value; cells stimulated with TPA for 15 min
Sequence of Dual specificity protein phosphatase 6 (Homo sapiens) (Q16828 whole entry, looked up): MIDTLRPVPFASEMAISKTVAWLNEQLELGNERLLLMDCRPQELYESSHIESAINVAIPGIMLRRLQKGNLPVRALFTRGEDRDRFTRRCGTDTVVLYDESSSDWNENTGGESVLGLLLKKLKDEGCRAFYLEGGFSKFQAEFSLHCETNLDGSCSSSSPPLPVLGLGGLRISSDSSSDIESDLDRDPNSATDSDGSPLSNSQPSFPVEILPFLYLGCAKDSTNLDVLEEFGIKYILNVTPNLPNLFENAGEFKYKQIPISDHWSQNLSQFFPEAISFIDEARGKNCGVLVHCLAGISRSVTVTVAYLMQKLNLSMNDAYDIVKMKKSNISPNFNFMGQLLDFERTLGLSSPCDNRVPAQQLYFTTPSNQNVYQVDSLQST

[5] = molecular target: Voltage-gated potassium channel subunit beta-2 (Rattus norvegicus) (UniProt P62483); experiment: KvBeta enzyme negative modulators, primary screen, biochemical, NADPH fluorescence (AID 622;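 active means fluorescence slope higher than the sample average by over 3 SD, cut at about -0.22 in these data, passing the limit was not always enough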;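 further: slope of raw intensity against log time taken from 70 to 1610 s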); conditions: recombinant KvBeta, 4-cyanobenzaldehyde reduction, at 10 µM, stronger effect = higher value
Sequence of Voltage-gated potassium channel subunit beta-2 (Rattus norvegicus) (P62483 whole entry, looked up): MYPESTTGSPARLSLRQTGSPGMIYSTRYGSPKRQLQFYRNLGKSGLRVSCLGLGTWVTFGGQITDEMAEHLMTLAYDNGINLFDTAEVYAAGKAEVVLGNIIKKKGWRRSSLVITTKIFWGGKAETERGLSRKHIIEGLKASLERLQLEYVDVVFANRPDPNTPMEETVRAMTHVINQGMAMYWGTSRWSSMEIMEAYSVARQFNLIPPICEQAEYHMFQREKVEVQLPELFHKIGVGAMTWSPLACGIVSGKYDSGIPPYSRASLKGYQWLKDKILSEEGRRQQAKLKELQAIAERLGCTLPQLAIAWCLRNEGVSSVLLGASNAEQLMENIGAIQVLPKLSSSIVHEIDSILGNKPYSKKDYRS

[6] = molecular target: Voltage-gated potassium channel subunit beta-2 (Rattus norvegicus) (UniProt P62483); experiment: KvBeta positive modulators, primary screen, biochemical, NADPH fluorescence (AID 623;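 active means NADPH fluorescence slope more negative than the mean of all samples by about 3 SD, 99.7% confidence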;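 further: fluorescence intensity change per second fitted from 20 to 320 s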); conditions: Recombinant KvBeta, NADPH fluorescence decrease slope, 10 min; at 10 µM; stronger effect = lower value
[7] = molecular target: Alpha-2C adrenergic receptor (Homo sapiens) (UniProt P18825); experiment: modulators of alpha2C/GIRK thallium flux, primary screen, cell-based, HEK293 alpha2C/GIRK1/2 (AID 624;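 active means fluorescence slope after compound addition differing from the mean of all screened samples at 99.7% confidence, in either direction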;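 further: slope of fluorescence ratio to pre-addition baseline per second over 15 to 24 s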); conditions: thallium flux BTC fluorescence, at 10 µM, actives lie on both sides
Sequence of Alpha-2C adrenergic receptor (Homo sapiens) (P18825 whole entry, looked up): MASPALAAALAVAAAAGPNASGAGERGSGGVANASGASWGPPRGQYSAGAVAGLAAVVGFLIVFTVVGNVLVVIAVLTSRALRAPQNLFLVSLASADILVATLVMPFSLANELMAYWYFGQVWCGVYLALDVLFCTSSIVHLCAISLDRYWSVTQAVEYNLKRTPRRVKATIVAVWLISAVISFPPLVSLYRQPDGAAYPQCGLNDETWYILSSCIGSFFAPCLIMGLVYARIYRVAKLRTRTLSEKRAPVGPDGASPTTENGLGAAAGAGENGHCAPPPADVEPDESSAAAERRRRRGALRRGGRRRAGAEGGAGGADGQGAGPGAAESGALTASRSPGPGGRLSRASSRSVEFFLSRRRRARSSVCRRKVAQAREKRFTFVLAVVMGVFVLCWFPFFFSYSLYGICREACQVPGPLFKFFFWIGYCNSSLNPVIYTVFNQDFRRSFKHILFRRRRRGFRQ

[8] = inhibitors of larval lipid processing in zebrafish, primary screen, whole organism, PED6 fluorescence, gall bladder and intestine (AID 686;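 active means a full or partial loss of lipid-probe fluorescence in the fish gall bladder, intestine or both, judged by eye; inactive means no fluorescence loss, or compound toxic to the fish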;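 further: larvae 5 to 7 days old with five fish per well; signal comes from phospholipase A2 cleavage of quenched PED6 carried via bile; overnight exposure to compound and PED6 before scoring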); conditions: Zebrafish larvae PED6 lipid processing, fluorescence scoring; screened at 20 µM (by protocol)
How it was run: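 Test system – live zebrafish larvae aged 5-7 days, whole organism · Buffer or medium – E3 fish medium · Reagent – quenched phospholipase substrate PED6, 100 nM final, ingested by larvae · Doses – 20 µM single dose · Incubation – overnight compound and PED6 incubation · Technique – visual fluorescence microscopy scoring of gall bladder, gut · Read-out basis – visual per-well fluorescence inhibition score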

[9] = inhibitors of Chlamydomonas gravitaxis, primary screen, whole organism, Chlamydomonas reinhardtii, WT vs cilia-less mutant, absorbance, 96-well (AID 463189;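 active means inhibition at or above 50% relative to wild type and mutant plate controls; inactive means inhibition below 50%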;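 further: 0% = wild type cc124 cells in DMSO and 100% = ciliumless bld1 mutant cells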); conditions: OD600 absorbance, 2 days, at 10 µM, stronger effect = higher value
[10] = measured here: cell density z-score
[11] = measured here: nuclear c-Myc green intensity z-score
[12] = measured here: nuclear pErk red intensity z-score, stronger effect = higher value

| SMILES | cell count [1] | inhibition [1] | inhibition [2] | nuclei count [2] [%] | z-score [3, 10] | z-score [3, 11] | z-score [3, 12] | inhibition [4] | fluorescence slope [5] | NADPH fluorescence slope [6] | slope [7] | outcome [8] | inhibition [9] |
| --- | --- | --- | --- | --- | --- | --- | --- | --- | --- | --- | --- | --- | --- |
| CCOC(=O)CSc1nc2sc3c(c2c(=O)[nH]1)CC(C)(C)OC3 | 583 | -40.2% (inactive) | 18.3% (inactive) | 123 | -1.86 | 1.97 | -0.11 | 7.48% (inactive) | -0.519 (inactive) | -0.000112 (inactive) | 0.0047 (inactive) | inactive | -8.53% (inactive) |
| CCC1(C)Cc2ccccc2-c2nc(NCCO)n(-c3ccccc3)c(=O)c21 (stereo not drawn) | 467 | 0.9% (inactive) | -104% (inactive) | 137 | -0.977 | 0.92 | 0.687 | -14% (inactive) | -0.0137 (active) | 6.5e-06 (inactive) | 0.00569 (inactive) | inactive | -9.34% (inactive) |
| CCCOc1ccc(N2C(=O)CC(N(Cc3ccc(S(N)(=O)=O)cc3)C(=O)CC)C2=O)cc1 (stereo not drawn) | 441 | -4.6% (inactive) | -308% (inactive) | 184 | -0.613 | 0.516 | 0.905 | -7.28% (inactive) | -0.326 (inactive) | 1.9e-05 (inactive) | 0.00479 (inactive) | inactive | 2.36% (inactive) |
| CCc1nnc(NC(=O)c2c(O)c3c([nH]c2=O)CCCC3)s1 | 332 | -15.4% (inactive) | -91.6% (inactive) | 154 | 0.462 | -0.342 | -0.281 | -7.01% (inactive) | -0.391 (inactive) | -0.000158 (inactive) | 0.00514 (inactive) | inactive | 8.98% (inactive) |
| Cc1ccc(N(CN2C(=O)NC(C)(C)C2=O)CN2C(=O)NC(C)(C)C2=O)cc1 | 465 | 5.9% (inactive) | -355% (inactive) | 156 | 0.539 | 0.101 | 0.322 | 2.71% (inactive) | -0.315 (inactive) | -9.5e-06 (inactive) | 0.00542 (inactive) | inactive | 5.64% (inactive) |
| CCCCOC(=O)Nc1ccc(S(=O)(=O)Nc2nc(C)cc(C)n2)cc1 | 515 | -10.1% (inactive) | -17.4% (inactive) | 128 | 0.944 | 1.82 | -0.786 | 2.92% (inactive) | -0.439 (inactive) | -1.7e-05 (inactive) | 0.00517 (inactive) | inactive | -15.6% (inactive) |
| CC1CCN(c2oc(-c3ccccc3Cl)nc2C#N)CC1 | 601 | -11.3% (inactive) | 36.1% (inactive) | 153 | -0.563 | 0.859 | 0.215 | -0.674% (inactive) | -0.397 (inactive) | -0.000144 (inactive) | 0.00562 (inactive) | inactive | 4.67% (inactive) |
| CCCCCCc1cc2cc(-c3nnc(-c4ccccc4O)o3)c(=O)oc2cc1O | 473 | -2.3% (inactive) | -99.6% (inactive) | 122 | -0.061 | 1.83 | -1.3 | -7.79% (inactive) | -0.274 (inactive) | 5.9e-06 (inactive) | 0.0685 (active) | inactive | 13.3% (inactive) |
| CCOP(=O)(c1ccccc1)c1nc(-c2ccc(F)cc2)oc1N1CCCCC1 (stereo not drawn) | 658 | 1.8% (inactive) | -100% (inactive) | 136 | 0.739 | -0.227 | 1.53 | 4.25% (inactive) | -0.529 (inactive) | -0.000105 (inactive) | 0.00389 (inactive) | inactive | 2.55% (inactive) |
| CC1(C)CC(=O)c2cc(C(=O)N3CCCC(C)(C)C3)c(=O)n(-c3ccccc3)c2C1 | 523 | -8% (inactive) | -71.4% (inactive) | 121 | 0.578 | 0.18 | 1.1 | 7.48% (inactive) | -0.48 (inactive) | -0.000165 (inactive) | 0.00502 (inactive) | inactive | 31.5% (inactive) |
| CCSc1nnc(N(CCC#N)CCC#N)s1 | 364 | -4.7% (inactive) | -60.2% (inactive) | 114 | -0.814 | 0.606 | -1.64 | 5.57% (inactive) | -0.474 (inactive) | -5.4e-06 (inactive) | 0.00528 (inactive) | inactive | -11.4% (inactive) |
| O=C(c1ccco1)N1CCN(c2ncnc3c2[nH]c2ccccc23)CC1 | 462 | 0.3% (inactive) | -18.4% (inactive) | 138 | 1.15 | 0.243 | 0.509 | 0.671% (inactive) | -0.359 (inactive) | -1.6e-05 (inactive) | 0.00516 (inactive) | inactive | -4.22% (inactive) |
| CN1C(=O)N(c2ccccc2)C(Nc2nncs2)C1(C)C (stereo not drawn) | 438 | 3.5% (inactive) | -58.9% (inactive) | 167 | -0.342 | 0.524 | 0.181 | -2.29% (inactive) | -0.341 (inactive) | -2.5e-05 (inactive) | 0.00481 (inactive) | inactive | 1.2% (inactive) |
| CC(=O)N[C@H]1C[C@@H]1c1ccccc1 | 404 | -8.9% (inactive) | 0.6% (inactive) | 103 | 0.812 | -0.111 | -1.93 | 6.04% (inactive) | -0.4 (inactive) | 3.1e-05 (inactive) | 0.00883 (inactive) | inactive | -14.5% (inactive) |
| COC(=O)c1ccc(=O)n(Cc2ccc3c(c2)OCO3)c1 | 394 | -2.1% (inactive) | -128% (inactive) | 137 | 2.55 | 0.425 | -1.58 | 2.46% (inactive) | -0.427 (inactive) | -4.6e-05 (inactive) | 0.00627 (inactive) | inactive | -6.36% (inactive) |
| COC(=O)c1ccc(C(=O)OC)c(NC(=O)c2cc3ccccc3o2)c1 | 641 | -12.1% (inactive) | 15.1% (inactive) | 175 | 2.88 | -0.375 | -1.4 | 6.51% (inactive) | -0.377 (inactive) | -5.2e-05 (inactive) | 0.00547 (inactive) | inactive | -2.3% (inactive) |
| CCCc1[nH]n(-c2nc3ccccc3s2)c(=O)c1C=NCCN1CCOCC1 | 538 | 1.3% (inactive) | -110% (inactive) | 123 | -0.895 | 0.406 | -1.01 | 7.93% (inactive) | -0.474 (inactive) | -4e-05 (inactive) | 0.00553 (inactive) | inactive | 19.8% (inactive) |
| COc1ccc(/C(O)=C2/C(=O)C(=O)N(CCN3CCOCC3)C2c2ccccn2)cc1 (stereo not drawn) | 316 | -13.6% (inactive) | 25.6% (inactive) | 75.8 | -1.25 | 0.879 | 1.18 | -7.79% (inactive) | -0.44 (inactive) | -1.3e-05 (inactive) | 0.00633 (inactive) | inactive | 25.9% (inactive) |
| Cc1ccc(S(=O)(=O)/C(C#N)=C/c2c(N3CCN(C)CC3)nc3c(C)cccn3c2=O)cc1 | 485 | 3.3% (inactive) | 20% (inactive) | 160 | -0.459 | 0.434 | 1.14 | 20.3% (inactive) | -0.382 (inactive) | -4.1e-05 (inactive) | 0.00164 (active) | inactive | -7.2% (inactive) |
| CCN1C(=O)CC(N2CCN(c3ccc(OC)cc3)CC2)C1=O (stereo not drawn) | 489 | -27.6% (inactive) | -368% (inactive) | 154 | 1.11 | -0.53 | -0.692 | 16.1% (inactive) | -0.537 (inactive) | -6.5e-05 (inactive) | 0.00497 (inactive) | inactive | 5.49% (inactive) |
| COc1ccc(Cl)cc1N=Cc1c(O)cc(C)oc1=O | 347 | -4.9% (inactive) | -136% (inactive) | 189 | 0.57 | -0.693 | 0.874 | 12.3% (inactive) | -0.415 (inactive) | -0.0002 (inactive) | 0.00387 (inactive) | inactive | 16.9% (inactive) |
| CCCCCCC(=O)N1CCN(c2cc3c(cc2F)c(=O)c(C(=O)O)cn3CC)CC1 | 402 | 6% (inactive) | -166% (inactive) | 224 | -1.36 | 0.0882 | 0.161 | 6.04% (inactive) | -0.0683 (inactive) | -1.7e-05 (inactive) | 0.0054 (inactive) | inactive | 4.18% (inactive) |
| Cc1nn(-c2ccccc2)c2c1C(c1ccc(F)cc1F)C(C#N)=C(N)O2 (stereo not drawn) | 611 | -19.6% (inactive) | 17.2% (inactive) | 184 | 0.29 | -0.619 | 0.392 | 19.1% (inactive) | -0.41 (inactive) | -2.3e-05 (inactive) | 0.00636 (inactive) | inactive | 18.8% (inactive) |
| CCCCNc1nc2c(c(=O)n(C)c(=O)n2C)n1Cc1cccc(OC)c1 | 452 | -7.7% (inactive) | -133% (inactive) | 175 | 0.299 | -0.341 | -1.15 | -5.62% (inactive) | -0.378 (inactive) | -1.6e-05 (inactive) | 0.00373 (inactive) | active; weak signal in gallbladder and intestine | 1.32% (inactive) |
| CC(=O)Oc1ccccc1C1OCCN1C(C)=O (stereo not drawn) | 619 | -6.5% (inactive) | -38.8% (inactive) | 170 | -0.208 | -0.565 | 1.43 | -2.69% (inactive) | -0.375 (inactive) | -2.3e-05 (inactive) | 0.00518 (inactive) | inactive | -5.26% (inactive) |
| C=CCn1cnc2c(c1=O)c1nc3ccccc3nc1n2-c1ccc(Cl)cc1 | 479 | -0.2% (inactive) | -57.8% (inactive) | 97.9 | 0.198 | -0.115 | -0.677 | 3.5% (inactive) | -0.489 (inactive) | -1.8e-05 (inactive) | 0.00468 (inactive) | inactive | 22.7% (inactive) |
